Key:
Cavia porcellus [1] = species on record: Cavia porcellus; assay: Inhibition of spontaneous tone in Guinea pig tracheal spiral strips.; type: functional, Trachea
In short: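 Guinea pig isolated trachealis, spontaneous tone. Relaxation is compared with the response to isoprenaline. IC50 is the concentration giving 50% of the isoprenaline response, read from the dose-response curve. Reported as the geometric mean, generally of four or more determinations.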

Cavia porcellus [2] = species on record: Cavia porcellus; assay: Intrinsic activity measured on Guinea pig tracheal spiral strips.; type: functional, Trachea
In short: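 Guinea pig isolated trachealis relaxation. Intrinsic activity is the compound's maximum relaxant response divided by the maximum produced by isoprenaline. Reported as an arithmetic mean.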

IC50 (Cavia porcellus [1]; Cavia porcellus, Trachea) [µM]	IC50 (Cavia porcellus [1]) [µM]	Structure (SMILES)	Intrinsic activity (Cavia porcellus [2])
> 20		CC1(C)C=C(N2CCCCC2=O)c2c(cccc2C(F)(F)F)O1	0.11
3.96		CC1(C)C=C(N2CCCCC2=O)c2ccc(C#N)cc2O1	0.86
> 17		CC1(C)Oc2cc(C#N)ccc2[C@@H](N2CCCCC2=O)[C@@H]1O	0.56
2.97		CC1(C)C=C(N2CCCCC2=O)c2ccc(C(F)(F)F)cc2O1	0.97
2.1		CC1(C)C=C(n2ccccc2=O)c2cnccc2O1	0.93
0.058		CC1(C)Oc2ccc(C(F)(F)F)cc2[C@@H](N2CCCCC2=O)[C@@H]1O	0.96
0.27		CC1(C)Oc2ccc(C#N)cc2[C@@H](N2CCCCC2=O)[C@@H]1O	0.82
0.65		CC1(C)C=C(N2CCCCC2=O)c2cc(C(F)(F)F)ccc2O1	0.89
> 20		CC1(C)C=C(n2ccccc2=O)c2c[n+]([O-])ccc2O1	0.01
6.7		CC1(C)C=C(N2CCCC2=O)c2cnccc2O1	0.67
7.5		CC1(C)C=C(N2CCC2=O)c2cc(C#N)ccc2O1	0.91
0.056		CC1(C)C=C(n2ccccc2=O)c2cc(C(F)(F)F)ccc2O1	0.97
2.68		CCc1ccc2c(c1)[C@@H](N1CCCC1=O)[C@H](O)C(C)(C)O2	0.92
2.25		CCc1ccc2c(c1)OC(C)(C)[C@@H](O)[C@@H]2N1CCCCC1=O	0.83
> 20		CC1(C)Oc2ccc(C#N)cc2[C@@H](N2CCC2=O)[C@@H]1O	
0.41		CC1(C)Oc2ccc(C(F)(F)F)cc2[C@@H](N2CCCC2=O)[C@@H]1O	0.92
1.57		CC1(C)C=C(N2CCCC2=O)c2cc(C#N)ccc2O1	0.91
1.1		CC1(C)C=C(N2CCCCC2=O)c2cc(C#N)ccc2O1	0.9

IC50 (Cavia porcellus [1]; Cavia porcellus, Trachea) [µM]	IC50 (Cavia porcellus [1]) [µM]	Structure (SMILES)	Intrinsic activity (Cavia porcellus [2])
0.66		CC1(C)Oc2ccncc2[C@@H](N2CCCCC2=O)[C@@H]1O	0.84
5.1		CC1(C)C=C(N2CCCC2=O)c2ccc(C(F)(F)F)cc2O1	0.97
2.2		CC1(C)C=C(N2CCCCC2=O)c2cnccc2O1	0.92
> 20		CC1(C)Oc2cccc(C(F)(F)F)c2[C@@H](N2CCCCC2=O)[C@@H]1O	0.13
5.1		CC1(C)Oc2ccncc2[C@@H](n2ccccc2=O)[C@@H]1O	0.81
8.6		CC1(C)Oc2ccncc2[C@@H](N2CCCC2=O)[C@@H]1O	0.68
0.73		CC1(C)Oc2cc(C(F)(F)F)ccc2[C@@H](N2CCCC2=O)[C@@H]1O	0.9
1.2		Cc1ccc2c(c1)[C@@H](N1CCCCC1=O)[C@H](O)C(C)(C)O2	0.92
13.5		Cc1ccc2c(c1)[C@@H](N1CCCC1=O)[C@H](O)C(C)(C)O2	0.62
0.54		CC1(C)Oc2ccc(C(F)(F)F)cc2[C@@H](n2ccccc2=O)[C@@H]1O	0.96
	0.66	CC1(C)Oc2cc(C(F)(F)F)ccc2[C@@H](N2CCCCC2=O)[C@@H]1O (racemic)	
	0.36	CC1(C)Oc2cc(C(F)(F)F)ccc2[C@@H](N2CCCCC2=O)[C@@H]1O (stereo in doubt; (+)24)	0.89
	12.6	CC1(C)Oc2cc(C(F)(F)F)ccc2[C@@H](N2CCCCC2=O)[C@@H]1O (stereo in doubt; (-)24)	0.69
0.018		CC(C)(C)NCC(O)c1ccc(O)c(CO)c1 (centres undefined) [ALBUTEROL]	0.98
0.089		CC1(C)C=C(n2ccccc2=O)c2cc(C#N)ccc2O1 [BIMAKALIM]	0.93
1.1		CC1(C)Oc2ccc(C#N)cc2C(N2CCCC2=O)C1O (centres undefined) [CROMAKALIM]	0.89
0.76		CC1(C)Oc2ccc(C#N)cc2[C@@H](n2ccccc2=O)[C@@H]1O [EMAKALIM]	0.96
3.63		CC(N/C(=N\C#N)Nc1ccncc1)C(C)(C)C (centres undefined) [PINACIDIL ANHYDROUS]	0.86

Structure (SMILES)	IC50 (Cavia porcellus [1]; Cavia porcellus, Trachea) [µM]	IC50 (Cavia porcellus [1]) [µM]	Intrinsic activity (Cavia porcellus [2])
Cn1c(=O)c2[nH]cnc2n(C)c1=O.Cn1c(=O)c2[nH]cnc2n(C)c1=O.NCCN [AMINOPHYLLINE]	20.1		0.54
COC(=O)C1=C(C)NC(C)=C(C(=O)OC)C1c1ccccc1[N+](=O)[O-] [NIFEDIPINE]	> 20		0.49

Source: ChEMBL document CHEMBL1125010, “Relaxant activity of 4-amido-3,4-dihydro-2H-1-benzopyran-3-ols and 4-amido-2H-1-benzopyrans on guinea pig isolated trachealis” (J Med Chem, 1990)
